The full list was thinned out, with hits kept by preference.
HCT116 bCat-KO = beta-catenin-lacking colon tumor cell growth suppression; HCT116 beta-catenin knockout viability, CellTiter-Glo, 60 h; active compounds read low; viability, % at 10 µM; 140,000 compounds, 1.5% hits;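 active means viability at or under a set limit, the compound median less 4 SD, cut at about 6% in these data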;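 further: 0% = Hyamine 1622 control at 20 µM and 100% = untreated cell control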
H69AR growth 86K = blocks growth of human H69AR lung tumor cells; H69AR lung tumor viability, ATP luminescence, 72 h; active compounds read low; viability, % at 10 µM; 85,000 compounds, 6% hits; AID 598;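 active means viability at or below 40%; inactive means viability above 40%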;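 further: multidrug resistant small cell line overexpressing MRP-1 efflux transporter; 100% = mean luminescence of untreated control wells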
HCT116 PTEN-null = PTEN-deleted cell growth suppression | HCT116 PTEN-null viability, CellTiter-Glo, 60 h; active compounds read low | viability, % at 10 µM | 140,000 compounds, 1.2% hits;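 active means viability at or below a set limit, 4 SD under the median of all tested compounds, cut at about 3.7% in these data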;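 further: PTEN knockout HCT116 line with beta catenin targeted HCT116 as companion control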
HUVEC prolif 384 = human endothelial cell proliferation inhibition | HUVEC proliferation, CellTiter-Glo luminescence, 72 h; active compounds read low | viability, % at 10 µM (by protocol) | 86,000 compounds, 1.1% hits | AID 648;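 active means viability at or below 30%; inactive means viability above 30%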;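 further: 100% = median luminescence of DMSO-only cell control wells on each plate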
Fibroblast inh = blocks proliferation of human lung fibroblasts; AID 719; viability, % at 10 µM; LL 47 human lung fibroblast viability, ATP luminescence; active compounds read low; 85,000 compounds, 1.1% hits;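 active means viability at or below 50% in the single dose screen; inactive means viability above 50%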;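 further: compound exposure lasted 72 h before the ATP readout; 100% = median luminescence of untreated cell-only wells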
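Material: human LL 47 lung fibroblast cells; quantity: 1,150 cells/well; medium: IMEM plus 15% FBS; doses: 0.1% DMSO in all compound wells; timing: overnight attachment after seeding, then 72 h compound exposure at 37 °C; detection: CellTiter-Glo luminescence; measure: % viability of median cell-only signal; controls: cell-only wells, no compound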
Active calls of the source: *; ! = not confirmed by another sample.

How did COP(=O)(OC)C1(O)C(=O)Nc2ccc(Br)cc21 (configuration not stated) do in these assays?
HCT116 bCat-KO: 86; HCT116 PTEN-null: 96

How did Cc1oc(C(=O)Nc2ccc(O)cc2)cc1COc1ccccc1 do in these assays?
HCT116 bCat-KO: 91; H69AR growth 86K: 29*; HCT116 PTEN-null: 94; HUVEC prolif 384: 63; Fibroblast inh: 104

What do the screens show for `O=C(NC1(C(F)(F)F)Oc2ccc(Cl)cc2O1)N1CCC2(CC1)OCCO2` (configuration not stated)?
HCT116 bCat-KO: 66; H69AR growth 86K: 32*; HCT116 PTEN-null: 66; HUVEC prolif 384: 53; Fibroblast inh: 74

What do the screens show for `CCOc1ccccc1-n1c(O)c(C=Nc2ccc(N(CC)CC)cc2)c(=O)[nH]c1=O`?
HCT116 bCat-KO: 44; H69AR growth 86K: 19*; HCT116 PTEN-null: 53; HUVEC prolif 384: 65; Fibroblast inh: 71

Results for Cc1cc2c(C(C)C)c(O)c(O)c(C=O)c2c(O)c1-c1c(C)cc2c(C(C)C)c(O)c(O)c(C=O)c2c1O ?
HCT116 bCat-KO: 4.8*; H69AR growth 86K: 0.6*; HCT116 PTEN-null: 1.9*!; HUVEC prolif 384: 3.0*; Fibroblast inh: 28*!

How did CCOCCCN=Cc1c(O)n(Cc2ccccc2)c(=O)[nH]c1=O do in these assays?
HCT116 bCat-KO: 106; H69AR growth 86K: 95; HCT116 PTEN-null: 99; HUVEC prolif 384: 97; Fibroblast inh: 89

What do the screens show for `O=C(Nc1ccc(F)cc1F)c1cccnc1Oc1cccc(C(F)(F)F)c1`?
HCT116 bCat-KO: 100; HCT116 PTEN-null: 106

What do the screens show for `N=C(N)c1c(O)n(C2CCCCC2)c(=O)n(C2CCCCC2)c1=O`?
HCT116 bCat-KO: 30; H69AR growth 86K: 1.1*; HCT116 PTEN-null: 13; HUVEC prolif 384: 2.5*; Fibroblast inh: 31*

What do the screens show for `CC(C)n1c(=O)c(C=Nc2cccc([N+](=O)[O-])c2)c(O)n(CCc2ccccc2)c1=O`?
HCT116 bCat-KO: 73; HCT116 PTEN-null: 67

How did CC/C(=C\C=C\[C@@H]1C=C[C@@H]2CCC[C@H]2[C@@H]1C(=O)c1ccc[nH]1)[C@@H]1O[C@@H]([C@@H](C)C(=O)O)CC[C@@H]1C do in these assays?
HCT116 bCat-KO: 19; H69AR growth 86K: 15*; HCT116 PTEN-null: 27; HUVEC prolif 384: 12*; Fibroblast inh: 38*

Results for O/N=C1\CCC2CN(C3CCCCC3)CC2C1 (configuration not stated) ?
HCT116 bCat-KO: 88; H69AR growth 86K: 94; HCT116 PTEN-null: 93; HUVEC prolif 384: 96; Fibroblast inh: 100

How did Cc1nn(Cc2ccccc2)c(C)c1C(=O)NC1CCCc2ccccc21 (configuration not stated) do in these assays?
HCT116 bCat-KO: 99; HCT116 PTEN-null: 96

How did CCc1cccc(C)c1NC(=S)N1CC2CC(C1)c1cccc(=O)n1C2 (configuration not stated) do in these assays?
HCT116 bCat-KO: 88; HCT116 PTEN-null: 92

Results for Cc1cccc(OP(=O)(Oc2ccccc2)OC(c2ccccc2)C(F)(F)F)c1 (configuration not stated) ?
HCT116 bCat-KO: 65; HCT116 PTEN-null: 63

How did CCN(CC)c1ccc(N=Cc2c(O)n(Cc3ccccc3)c(=O)[nH]c2=O)cc1 do in these assays?
HCT116 bCat-KO: 86; H69AR growth 86K: 17*; HCT116 PTEN-null: 97; HUVEC prolif 384: 70; Fibroblast inh: 74

What do the screens show for `C[C@@H]1O[C@@H](O[C@H]2C[C@@H](O)[C@]3(CO)[C@H]4[C@H](O)C[C@]5(C)[C@@H](C6COC(=O)C6)CC[C@]5(O)[C@@H]4CC[C@]3(O)C2)[C@H](O)[C@H](O)[C@H]1O` (some centres not stated)?
HCT116 bCat-KO: 4.6*; HCT116 PTEN-null: 5

How did CCN(CC)c1ccc(N=Cc2c(O)n(CCC3=CCCCC3)c(=O)[nH]c2=O)cc1 do in these assays?
HCT116 bCat-KO: 58; H69AR growth 86K: 17*; HCT116 PTEN-null: 47; HUVEC prolif 384: 71; Fibroblast inh: 89

How did COCCCN1CCN(c2nnc3n2-c2sc(Br)cc2C(c2ccccc2Cl)=NC3)CC1 do in these assays?
HCT116 bCat-KO: 100; HCT116 PTEN-null: 100

How did COc1ccc(NC(=S)NC(NC(=O)CF)C(Cl)(Cl)Cl)c([N+](=O)[O-])c1 (configuration not stated) do in these assays?
HCT116 bCat-KO: 98; HCT116 PTEN-null: 89

What do the screens show for `C=CCn1c(O)c(C=NCCCOc2ccc(CC)cc2)c(=O)[nH]c1=S`?
HCT116 bCat-KO: 69; H69AR growth 86K: 31*; HCT116 PTEN-null: 70; HUVEC prolif 384: 49; Fibroblast inh: 83

Results for CCCCn1c(O)c(C=NC2CC3CCC2(C)C3(C)C)c(=O)[nH]c1=O (configuration not stated) ?
HCT116 bCat-KO: 56; H69AR growth 86K: 15*; HCT116 PTEN-null: 36; HUVEC prolif 384: 98; Fibroblast inh: 96

Results for Nc1cc(Cl)c2nonc2c1[N+](=O)[O-] ?
HCT116 bCat-KO: 4.9*; HCT116 PTEN-null: 2.2*

How did O=C(N/N=C1/CN2CCC1CC2)c1cc2ccccc2cc1O do in these assays?
HCT116 bCat-KO: 76; H69AR growth 86K: 37*; HCT116 PTEN-null: 75; HUVEC prolif 384: 108; Fibroblast inh: 75

How did CCCOC(=O)c1c(N)n(Cc2cccs2)c2nc3ccccc3nc12 do in these assays?
HCT116 bCat-KO: 75; H69AR growth 86K: 41; HCT116 PTEN-null: 83; HUVEC prolif 384: 75; Fibroblast inh: 96

How did CCCCCn1c(N)c(C(=O)NCc2cccs2)c2nc3ccccc3nc21 do in these assays?
HCT116 bCat-KO: 27; H69AR growth 86K: 32*; HCT116 PTEN-null: 20; HUVEC prolif 384: 82; Fibroblast inh: 86

Results for Cc1cccc(-n2c(/C=C/c3ccc([N+](=O)[O-])o3)nc3ccccc3c2=O)c1 ?
HCT116 bCat-KO: 0.8*; HCT116 PTEN-null: 0.6*

Results for CN(C)CCOC(=O)c1cn(Cc2ccccc2)c2ccccc12 ?
HCT116 bCat-KO: 77; HCT116 PTEN-null: 70

How did CCCCCCCSc1cc(OC)c(CCNC)cc1OC do in these assays?
HCT116 bCat-KO: 1.5*; HCT116 PTEN-null: 1.6*

How did CN(C)C1(CNC(=O)c2ccc(Cl)c(S(=O)(=O)NCc3ccco3)c2)CCCCC1 do in these assays?
HCT116 bCat-KO: 93; HCT116 PTEN-null: 101

What do the screens show for `C[C@H](O)[C@H]1CC[C@H]2[C@@H]3CCC4=CC(=O)CC[C@]4(C)[C@H]3CC[C@]12C`?
HCT116 bCat-KO: 88; HCT116 PTEN-null: 81

Results for COc1cccc(OC)c1C1=NCC(=O)Nc2c1oc1ccc(Br)cc21 ?
HCT116 bCat-KO: 15; H69AR growth 86K: 34*; HCT116 PTEN-null: 16; HUVEC prolif 384: 46; Fibroblast inh: 60

What do the screens show for `CSCCC(N=Cc1c(O)n(-c2ccc(Br)cc2)c(=O)[nH]c1=O)C(=O)OC(C)(C)C` (configuration not stated)?
HCT116 bCat-KO: 104; H69AR growth 86K: 88; HCT116 PTEN-null: 106; HUVEC prolif 384: 99; Fibroblast inh: 98

What do the screens show for `C[n+]1ccc(-c2ccncc2)cc1`?
HCT116 bCat-KO: 96; H69AR growth 86K: 95; HCT116 PTEN-null: 86; HUVEC prolif 384: 106; Fibroblast inh: 100

How did O=C(c1c[nH]cc1-c1ccccc1)c1cccc2ccccc12 do in these assays?
HCT116 bCat-KO: 70; H69AR growth 86K: 84; HCT116 PTEN-null: 79; HUVEC prolif 384: 77; Fibroblast inh: 60
